Screening data from PubChem.
Hits are enriched below; roughly 2.9% of the tested compounds scored in any of these assays.
PG9 Ab binder: binders of HIV-1 gp120 antibody PG9, primary screen, biochemical, TR-FRET; TR-FRET gp120-PG9 antibody binding; 360,000 tested, 0.43% active; AID 624416, 2012; inhibition, % at 6.7 µM; HIV-1 gp120 / PG9 antibody interaction; in the data active = inhibition above about 8.5%
T cruzi repl: inhibitors of intracellular T. cruzi growth, primary screen, luminescence, NIH3T3 host cells | inhibition, % (no concentration beside the values) | 300,000 tested, 1.4% active | AID 1885, 2009 | T. cruzi beta-gal in NIH3T3, 90 h;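 active = mean inhibition across valid replicates above about 55%, limit read from the data; inconclusive = mean below that limit but half or more replicates reach it; inactive = mean below it, under half of replicates reach it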;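 note: signal also drops with host cell toxicity which is not excluded here; 0% = plate median of DMSO wells and 100% = zero luminescence signal; higher percent means less beta-gal luminescence so fewer parasites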
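Read-out: Parasite load inhibition, % | Test system: Mouse NIH/3T3 fibroblasts infected with β-gal-expressing T. cruzi Tulahuen C4 | Amount: 5,000 cells/well | Medium: DMEM, 2% fetal bovine serum | Signal: GalScreen β-gal luminescence, detergent lysis, 60 min | Timing: 3 h attach, ≥90 h co-culture | Also added: Tulahuen C4 trypomastigotes, 5000/well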
beta cell repl: inducers of MIN6 beta-cell proliferation, primary screen, ATP luminescence, uHTS; MIN6 cells proliferation, ATPlite luminescence, 48 h; cells starved in 0.2% serum; 100% = growth in 10% serum; proliferation, % at 10 µM; 330,000 tested, 0.29% active;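 active = compounds whose signal lies at least 3.5 SD above the mean of all wells on their plate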;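 note: 0% = DMSO-treated cells in low-serum medium and 100% = 10% serum control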
NR1D1 modulator: modulators of Rev-erb alpha DNA binding, primary screen, biochemical, FITC-DNA, fluorescence polarization, uHTS; Nuclear receptor subfamily 1 group D member 1 (Homo sapiens), P20393; Rev-erbα–FITC-DNA binding, 90 min; activity, % at 10 µM; 370,000 tested, 0.79% active; AID 1259318, 2017;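 active = activity above about 14%, limit read from the data; passing the limit was not always enough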;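 note: 0% = DMSO wells with 35 nM protein and 100% = DMSO wells with 750 nM protein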
Target sequence (P20393 whole entry, looked up): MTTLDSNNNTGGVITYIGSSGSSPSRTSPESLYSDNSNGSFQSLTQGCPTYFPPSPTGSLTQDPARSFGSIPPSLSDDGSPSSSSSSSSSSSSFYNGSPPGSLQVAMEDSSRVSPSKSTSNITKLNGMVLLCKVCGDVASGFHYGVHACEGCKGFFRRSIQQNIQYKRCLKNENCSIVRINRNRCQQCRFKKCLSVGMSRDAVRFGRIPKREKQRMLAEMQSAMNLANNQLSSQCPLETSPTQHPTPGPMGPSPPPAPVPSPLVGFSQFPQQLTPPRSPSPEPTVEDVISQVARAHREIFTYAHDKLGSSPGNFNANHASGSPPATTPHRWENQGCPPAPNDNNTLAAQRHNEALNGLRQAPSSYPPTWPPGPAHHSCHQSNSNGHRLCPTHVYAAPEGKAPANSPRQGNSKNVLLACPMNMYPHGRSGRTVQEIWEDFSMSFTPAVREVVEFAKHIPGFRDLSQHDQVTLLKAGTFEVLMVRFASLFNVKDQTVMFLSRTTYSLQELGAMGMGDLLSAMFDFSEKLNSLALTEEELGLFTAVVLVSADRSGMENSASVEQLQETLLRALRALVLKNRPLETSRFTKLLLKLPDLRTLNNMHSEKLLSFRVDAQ
iPSC survival up: enhancers of single-cell hiPSC survival, primary screen, ATPlite luminescence; 100% = ROCK inhibitor wells, 0% = DMSO; survival enhancement, % at 20 µM; 360,000 tested, 0.044% active; AID 602274, 2012; in the data active = survival enhancement above about 18%;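 note: cells exposed to compounds for 16 hours before the ATP read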
H9c2 TAG inh: inhibitors of triacylglycerol accumulation, primary screen, cell-based, uHTS, fluorescence, H9c2; H9c2 cells, Nile Red lipid (TAG) fluorescence; cells loaded with 200 µM oleic acid; inhibition, % at 12.5 µM; 230,000 tested, 0.66% active;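 active = pattern-corrected inhibition of lipid staining of at least 50% with the nuclear-stain viability signal not falling by more than 50%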;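 note: 0% = DMSO wells and 100% = triacsin C control wells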
Numbers without * were called inactive.

How did O=C(Nc1cccc(Cl)c1)c1nc[nH]c1C(=O)NCCCCNC(=O)c1[nH]cnc1C(=O)Nc1cccc(Cl)c1 do in these assays?
PG9 Ab binder: 0.1; beta cell repl: -6.2; NR1D1 modulator: 4.4; iPSC survival up: -1.3; H9c2 TAG inh: 65.1*

What do the screens show for `CN1CCC(OC(=O)c2cccc(Cl)c2)CC1`?
PG9 Ab binder: -2.6; T cruzi repl: 59.8*; beta cell repl: -2.7; NR1D1 modulator: -4.0; iPSC survival up: -1.0; H9c2 TAG inh: -8.6

What do the screens show for `O=C(Nc1ncc(Cc2cc(Cl)ccc2Cl)s1)c1ccc([N+](=O)[O-])cc1`?
PG9 Ab binder: 2.1; T cruzi repl: 57.1*; beta cell repl: -5.6; NR1D1 modulator: -4.1; iPSC survival up: -3.0; H9c2 TAG inh: 11.6

What do the screens show for `Cc1cc(OCC(=O)NCc2cccnc2)c2c(C)c(C)c(=O)oc2c1`?
PG9 Ab binder: 0.3; T cruzi repl: -8.4; beta cell repl: 1.0; NR1D1 modulator: -4.8; iPSC survival up: -0.5

Results for COC(=O)c1cccc(NC(=O)Cc2nc(-c3ccccc3)sc2-c2ccc(C)cc2)c1 ?
PG9 Ab binder: -12.7; T cruzi repl: 22.6; beta cell repl: 0.0; NR1D1 modulator: 17.9; iPSC survival up: -0.6

Results for COC(=O)C1=C(C)N(Cc2ccccc2)C(=NCc2ccc(OC)cc2)N[C@H]1c1cccc(F)c1 ?
PG9 Ab binder: -0.8; T cruzi repl: 25.6; beta cell repl: -8.5; NR1D1 modulator: -7.5; iPSC survival up: -3.8; H9c2 TAG inh: 121.3

How did Cc1c(C(=O)Nc2ccc(-c3nnc4n3CCCCC4)cc2)oc2c1ccc1ccccc12 do in these assays?
PG9 Ab binder: -2.8; T cruzi repl: 55.9*; beta cell repl: 0.0; NR1D1 modulator: 0.8; iPSC survival up: 1.4

What do the screens show for `CCOC(=O)c1cn(Cc2ccccc2)nn1`?
PG9 Ab binder: 0.6; T cruzi repl: -8.1; beta cell repl: -1.3; NR1D1 modulator: -2.6; iPSC survival up: 3.3

Results for CCCCCCn1c2c(c(=N)c3c1CCC3)CCC2 ?
PG9 Ab binder: -1.9; T cruzi repl: 83.8*; beta cell repl: -6.1; NR1D1 modulator: 1.4; iPSC survival up: -3.0

How did Cc1ccc(C)c(Nc2c([N+](=O)[O-])cc(C(=O)N3CC(=O)Nc4ccccc43)cc2[N+](=O)[O-])c1 do in these assays?
PG9 Ab binder: -1.5; T cruzi repl: 65.7*; beta cell repl: -7.3; NR1D1 modulator: 2.6; iPSC survival up: -1.6; H9c2 TAG inh: 7.7

How did CN(C)CCN(C(=O)c1ccc2ccccc2c1)c1nc2cc3c(cc2s1)OCO3 do in these assays?
PG9 Ab binder: -0.2; NR1D1 modulator: 0.4; iPSC survival up: 19.1*; H9c2 TAG inh: 3.8

Results for COc1ccc(OC)c(C(=O)NC2CC(C)(C)Cc3c2cnn3-c2ccccc2)c1 (centres undefined) ?
PG9 Ab binder: 1.1; T cruzi repl: 5.8; beta cell repl: -2.4; NR1D1 modulator: 9.0; iPSC survival up: -0.6

How did O=C(CCn1cccn1)Nc1ccc(-c2ccno2)cc1 do in these assays?
PG9 Ab binder: -0.4; T cruzi repl: -26.6; beta cell repl: -1.0; NR1D1 modulator: -1.7; iPSC survival up: 0.6

What do the screens show for `Cc1nc(SCC(=O)O)c2oc3ccccc3c2n1`?
PG9 Ab binder: -0.3; T cruzi repl: -2.3; beta cell repl: -3.0; NR1D1 modulator: 3.6; iPSC survival up: 1.4; H9c2 TAG inh: -2.1

What do the screens show for `Cc1cc(=O)oc2cc(OCC(=O)NCCCN3CCOCC3)c(Cl)cc12`?
PG9 Ab binder: -2.4; T cruzi repl: -26.6; beta cell repl: -3.3; NR1D1 modulator: 1.6; iPSC survival up: -0.1

How did CCn1c(NC(=O)c2cccc(Cn3cc(Cl)cn3)c2)nc2ccccc21 do in these assays?
PG9 Ab binder: 0.0; T cruzi repl: 47.0; beta cell repl: -6.1; NR1D1 modulator: 4.2; iPSC survival up: 0.7; H9c2 TAG inh: -14.8

Results for CCOC(=O)Cc1ccc(NCc2ccc(Cl)cc2)cc1 ?
PG9 Ab binder: -0.1; T cruzi repl: 55.8*; beta cell repl: 1.1; NR1D1 modulator: -6.5; iPSC survival up: 0.2; H9c2 TAG inh: -6.6

How did O=C(CSc1ccccn1)Nc1ccc(Cl)cn1 do in these assays?
PG9 Ab binder: -1.4; T cruzi repl: 1.3; beta cell repl: -0.9; NR1D1 modulator: -3.9; iPSC survival up: 1.1; H9c2 TAG inh: -11.5

Results for COc1ccc(NC(=O)COC(=O)C23CCC(=O)N2c2ccccc2S3)cc1 (centres undefined) ?
PG9 Ab binder: 0.4; T cruzi repl: -19.4; beta cell repl: -2.3; NR1D1 modulator: -10.1; iPSC survival up: -0.7; H9c2 TAG inh: 6.3

Results for Cc1nc2ccccc2c(=O)n1Nc1cccc(Cl)c1 ?
PG9 Ab binder: 0.4; T cruzi repl: 3.2; beta cell repl: -0.8; NR1D1 modulator: 0.4; iPSC survival up: -0.5

What do the screens show for `CC12CCC(=O)N1C(C(=O)Nc1ccccc1N1CCCC1)CS2` (centres undefined)?
PG9 Ab binder: -1.5; NR1D1 modulator: 0.3; iPSC survival up: -0.5; H9c2 TAG inh: -14.4

What do the screens show for `CN(CC(=O)Nc1ccc(F)cc1)C(=O)CN1C(=O)NC2(CCCCC2)C1=O`?
PG9 Ab binder: 0.3; beta cell repl: -2.7; NR1D1 modulator: -7.1; iPSC survival up: -2.6; H9c2 TAG inh: 0.0

How did O=C(Nc1cccc(-c2csc(Nc3cccc(C(F)(F)F)c3)n2)c1)c1ccccc1 do in these assays?
PG9 Ab binder: -1.1; T cruzi repl: 32.4; beta cell repl: -9.1; NR1D1 modulator: 4.7; iPSC survival up: 2.3; H9c2 TAG inh: 37.8

Results for Cc1ccc2nc(N(CCCN(C)C)C(=O)c3ccc(Br)s3)sc2c1 ?
PG9 Ab binder: -1.4; T cruzi repl: 61.7*; beta cell repl: -4.8; NR1D1 modulator: 9.2; iPSC survival up: 0.9; H9c2 TAG inh: 9.8

How did CC(C)OC(=O)CSc1nnc(-c2cccnc2)n1N do in these assays?
PG9 Ab binder: -2.5; T cruzi repl: -8.7; beta cell repl: -3.4; NR1D1 modulator: -5.9; iPSC survival up: 2.5; H9c2 TAG inh: -5.7

What do the screens show for `Cc1ccc(CN2CCN(CC(=O)N=Nc3c(O)[nH]c4ccccc34)CC2)cc1`?
PG9 Ab binder: -1.8; T cruzi repl: 57.7*; beta cell repl: -1.6; NR1D1 modulator: -0.4; iPSC survival up: -2.8

Results for Clc1ccc(OCCOCCN2CCCCC2)c(Br)c1 ?
PG9 Ab binder: -1.6; T cruzi repl: 59.1*; beta cell repl: -3.6; NR1D1 modulator: -6.9; iPSC survival up: -2.4

Results for CC1CCN(CCOCCOc2ccc(Cl)cc2Br)CC1 ?
PG9 Ab binder: -2.5; T cruzi repl: 63.8*; beta cell repl: -3.8; NR1D1 modulator: -3.9; iPSC survival up: 0.6
